From ChEMBL document CHEMBL1126568, “Nucleosides and nucleotides. 122. 2'-C-cyano-2'-deoxy-1-beta-D-arabinofuranosylcytosine and its derivatives. A new class of nucleoside with a broad antitumor spectrum” (J Med Chem, 1993)

Columns and labels:
Assay type in all cases: functional
Mus musculus [1] = experiment: Tested for 60-day survivors after administration at 50 mg/kg orally in M5076 mouse reticulum cell sarcoma; conditions: route oral
Summary of the method: (§1)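 Female BD2F1 mice were implanted s.c. with 1 × 10^6 M5076 cells and dosed orally on days 1, 4, 7, 10, 13 and 16. Vehicle was saline or 5% DMA in 0.5% CMC. Groups had six mice (three at 400 mg/kg), with nine untreated controls. The number of mice alive at 60 days was counted.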

Mus musculus [2] = experiment: Percent treated was determined after administration at 30 mg/kg orally; conditions: route oral
Summary of the method: (§2)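 In female BD2F1 mice bearing s.c. M5076 sarcoma (1 × 10^6 cells), drug was given orally on days 1, 4, 7, 10, 13 and 16, with six mice per treated group and nine untreated controls. T/C (%) = median survival day of treated mice / median survival day of untreated controls × 100.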

Mus musculus [3] = experiment: Tested for 60-day survivors after administration at 30 mg/kg orally in M5076 mouse reticulum cell sarcoma; conditions: route oral; summary of the method: as §1
Mus musculus [4] = experiment: Weight change in M5076 mouse reticulum cell sarcoma after administration at 40 mg/kg orally; conditions: route oral
Summary of the method: (§3)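 Mice were female BD2F1 bearing s.c. M5076 sarcoma (1 × 10^6 cells) and given oral drug on days 1, 4, 7, 10, 13 and 16. Body weight change (g) = average body weight on day 20 minus average on day 1.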

Mus musculus [5] = experiment: Weight change in M5076 mouse reticulum cell sarcoma after administration at 30 mg/kg orally; conditions: route oral; summary of the method: as §3
Mus musculus [6] = experiment: Weight change in M5076 mouse reticulum cell sarcoma after administration at 10 mg/kg orally; conditions: route oral; summary of the method: as §3
Mus musculus [7] = experiment: Percent treated was determined after administration at 40 mg/kg orally; conditions: route oral; summary of the method: as §2
Mus musculus [8] = experiment: Percent inhibition against M5076 mouse reticulum cell sarcoma after administration at 30 mg/kg orally on day 20; conditions: M5076, 480 h, route oral
Summary of the method: (§4)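 Female BD2F1 mice (7-8 weeks, 20-25 g) were given 1 × 10^6 viable M5076 cells s.c. in the axillary region. Drug in saline or 5% DMA/0.5% CMC was given orally on days 1, 4, 7, 10, 13 and 16, with six mice per group and untreated controls. Tumor volume = 0.5 × length × width². Inhibition on day 20 = (1 − Vt/Vc) × 100.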

Mus musculus [9] = experiment: Percent treated was determined after administration at 50 mg/kg orally; conditions: route oral; summary of the method: as §2
Mus musculus [10] = experiment: Weight change in M5076 mouse reticulum cell sarcoma after administration at 50 mg/kg orally; conditions: route oral; summary of the method: as §3
Mus musculus [11] = experiment: Percent inhibition against M5076 mouse reticulum cell sarcoma after administration at 20 mg/kg orally on day 20; conditions: M5076, 480 h, route oral; summary of the method: as §4
Mus musculus [12] = experiment: Weight change in M5076 mouse reticulum cell sarcoma after administration at 20 mg/kg orally; conditions: route oral; summary of the method: as §3
Mus musculus [13] = experiment: Percent inhibition against M5076 mouse reticulum cell sarcoma after administration at 40 mg/kg orally on day 20; conditions: M5076, 480 h, route oral; summary of the method: as §4
Mus musculus [14] = experiment: Tested for 60-day survivors after administration at 10 mg/kg orally in M5076 mouse reticulum cell sarcoma; conditions: route oral; summary of the method: as §1
Mus musculus [15] = experiment: Percent inhibition against M5076 mouse reticulum cell sarcoma after administration at 10 mg/kg orally on day 20; conditions: M5076, 480 h, route oral; summary of the method: as §4
Mus musculus [16] = experiment: Tested for 60-day survivors after administration at 20 mg/kg orally in M5076 mouse reticulum cell sarcoma; conditions: route oral; summary of the method: as §1
Mus musculus [17] = experiment: Percent treated was determined after administration at 20 mg/kg orally; conditions: route oral; summary of the method: as §2
Mus musculus [18] = experiment: Percent inhibition against M5076 mouse reticulum cell sarcoma after administration at 50 mg/kg orally on day 20; conditions: M5076, 480 h, route oral; summary of the method: as §4
Mus musculus [19] = experiment: Tested for 60-day survivors after administration at 40 mg/kg orally in M5076 mouse reticulum cell sarcoma; conditions: route oral; summary of the method: as §1
Mus musculus [20] = experiment: Percent treated was determined after administration at 10 mg/kg orally; conditions: route oral; summary of the method: as §2

O=c1[nH]cc(F)c(=O)[nH]1 [FLUOROURACIL]
Survivors (Mus musculus [1]): 6 | T/C (Mus musculus [2]): 86% | Survivors (Mus musculus [3]): 6 | Weight change (Mus musculus [4]): 2.1 g | Weight change (Mus musculus [5]): 2.4 g | Weight change (Mus musculus [6]): 2.4 g | T/C (Mus musculus [7]): 79% | inhibition in vivo at 30 mg/kg (Mus musculus [8]): 9% | T/C (Mus musculus [9]): 79% | Weight change (Mus musculus [10]): 1.4 g | inhibition in vivo at 20 mg/kg (Mus musculus [11]): 6% | Weight change (Mus musculus [12]): 2.2 g | inhibition in vivo at 40 mg/kg (Mus musculus [13]): 17% | Survivors (Mus musculus [14]): 6 | inhibition in vivo at 10 mg/kg (Mus musculus [15]): 1% | Survivors (Mus musculus [16]): 6 | T/C (Mus musculus [17]): 85% | inhibition in vivo at 50 mg/kg (Mus musculus [18]): 28% | Survivors (Mus musculus [19]): 6 | T/C (Mus musculus [20]): 94%
